Experimental data published in ChEMBL document CHEMBL3045579, “Herbicidal activity of cineole derivatives” (2010).
Activity calls are given as the source filed them. No cut-off for these calls is given here.

Legend:
Type in all cases: functional
[1] = system: Lolium rigidum; experiment: Pre-emergence herbicidal activity against Lolium rigidum seeds assessed as seed germination at 0.1 mol/l at 25 degC after 72 hr by laboratory-based agar medium bioassay relative to 1,8-Cineole
Summary of the method: (§1)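 Agar-plate assay as above: compound in organic solvent evaporated onto Ca/B water agar, 10 seeds × 5 dishes, 72 h at 25 °C in light. Germination, root length or shoot length at 0.1 mol L^-1 expressed relative to 1,8-cineole.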

[2] = system: Radish; experiment: Pre-emergence herbicidal activity against Raphanus sativus var.Long scarlet (radish) seeds assessed as seed germination at 0.1 mol/l at 25 degC after 72 hr by laboratory-based agar medium bioassay relative to control
Summary of the method: (§2)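 Solutions tested at 1 to 1 × 10^-4 mol L^-1. 10 seeds/dish, 5 randomized replicate dishes angled ~70°. Incubated 72 h at 25 °C in light. Solvent and no-solvent controls. Germination, root length and shoot length recorded.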

[3] = system: Lolium rigidum; experiment: Pre-emergence herbicidal activity against Lolium rigidum seeds assessed as concentration required to suppress root growth at 25 degC after 72 hr by laboratory-based agar medium bioassay
[4] = system: Lolium rigidum; experiment: Pre-emergence herbicidal activity against Lolium rigidum seeds assessed as concentration required to suppress shoot growth at 25 degC after 72 hr by laboratory-based agar medium bioassay
[5] = system: Radish; experiment: Pre-emergence herbicidal activity against Raphanus sativus var.Long scarlet (radish) seeds assessed as concentration required to suppress root growth at 25 degC after 72 hr by laboratory-based agar medium bioassay
[6] = system: Lolium rigidum; experiment: Pre-emergence herbicidal activity against Lolium rigidum seeds assessed as root length at 0.1 mol/l at 25 degC after 72 hr by laboratory-based agar medium bioassay relative to control; summary of the method: as §2
[7] = system: Radish; experiment: Pre-emergence herbicidal activity against Raphanus sativus var.Long scarlet (radish) seeds assessed as shoot length at 0.1 mol/l at 25 degC after 72 hr by laboratory-based agar medium bioassay relative to 1,8-Cineole; summary of the method: as §1
[8] = system: Radish; experiment: Pre-emergence herbicidal activity against Raphanus sativus var.Long scarlet (radish) seeds assessed as root length at 0.1 mol/l at 25 degC after 72 hr by laboratory-based agar medium bioassay relative to 1,8-Cineole; summary of the method: as §1
[9] = system: Lolium rigidum; experiment: Pre-emergence herbicidal activity against Lolium rigidum seeds assessed as seed germination at 0.1 mol/l at 25 degC after 72 hr by laboratory-based agar medium bioassay relative to control; summary of the method: as §2
[10] = system: Radish; experiment: Pre-emergence herbicidal activity against Raphanus sativus var.Long scarlet (radish) seeds assessed as concentration required to suppress shoot growth at 25 degC after 72 hr by laboratory-based agar medium bioassay
[11] = system: Radish; experiment: Pre-emergence herbicidal activity against Raphanus sativus var.Long scarlet (radish) seeds assessed as concentration required to suppress seed germination at 25 degC after 72 hr by laboratory-based agar medium bioassay
[12] = system: Radish; experiment: Pre-emergence herbicidal activity against Raphanus sativus var.Long scarlet (radish) seeds assessed as seed germination at 0.1 mol/l at 25 degC after 72 hr by laboratory-based agar medium bioassay relative to 1,8-Cineole; summary of the method: as §1
[13] = system: Lolium rigidum; experiment: Pre-emergence herbicidal activity against Lolium rigidum seeds assessed as concentration required to suppress seed germination at 25 degC after 72 hr by laboratory-based agar medium bioassay
[14] = system: Radish; experiment: Pre-emergence herbicidal activity against Raphanus sativus var.Long scarlet (radish) seeds assessed as shoot length at 0.1 mol/l at 25 degC after 72 hr by laboratory-based agar medium bioassay relative to control; summary of the method: as §2
[15] = system: Lolium rigidum; experiment: Pre-emergence herbicidal activity against Lolium rigidum seeds assessed as shoot length at 0.1 mol/l at 25 degC after 72 hr by laboratory-based agar medium bioassay relative to 1,8-Cineole; summary of the method: as §1
[16] = system: Radish; experiment: Pre-emergence herbicidal activity against Raphanus sativus var.Long scarlet (radish) seeds assessed as root length at 0.1 mol/l at 25 degC after 72 hr by laboratory-based agar medium bioassay relative to control; summary of the method: as §2
[17] = system: Lolium rigidum; experiment: Pre-emergence herbicidal activity against Lolium rigidum seeds assessed as shoot length at 0.1 mol/l at 25 degC after 72 hr by laboratory-based agar medium bioassay relative to control; summary of the method: as §2
[18] = system: Lolium rigidum; experiment: Pre-emergence herbicidal activity against Lolium rigidum seeds assessed as root length at 0.1 mol/l at 25 degC after 72 hr by laboratory-based agar medium bioassay relative to 1,8-Cineole; summary of the method: as §1

Structure (SMILES)	inhibition [1]	Activity [2] [%]	Activity [3] [mol/L]	Activity [4] [mol/L]	Activity [5] [mol/L]	Activity [6] [%]	inhibition [7]	inhibition [8]	Activity [9] [%]	Activity [10] [mol/L]	Activity [11] [mol/L]	inhibition [12]	Activity [13] [mol/L]	Activity [14] [%]	inhibition [15]	Activity [16] [%]	Activity [17] [%]	inhibition [18]	Ratio [8]	Ratio [12]	also measured
CC(C)(C)CC(=O)O [T-BUTYLACETIC ACID]	Active	0	0.0001	0.0001	0.01	0	Active	Active	0	0.1	0.1	Active	0.01	0	Active	0	0	Active			
CC(C)[C@]12CC[C@@](C)(O1)[C@H](OC(=O)CC(C)(C)C)C2 (racemic) [2-exo-t-butylacetoxy-1,4-cineole]		42.9	0.01	0.1	0.01					0.01	0.1		0.1	71.2		55.8			0.7	0.8	Ratio [7]: 0.9
CC(=O)O [ACETIC ACID]	Active	0	0.01	0.01	0.1	0	Active	Active	0	0.1	0.1	Active	0.1	0	Active	0	0	Active			
CC1(C)OC2(C)CC[C@H]1C[C@H]2O (single isomer, unassigned) [2-endo-hydroxy-1,8-cineole]		2.6	0.1	0.01	0.01	39.5	Active		51.5	0.1	0.01		0.1	0		6.8	15.4		5.5	13.1	Ratio [1]: 0.6; Ratio [15]: 1.8; Ratio [18]: 0.6
CCCC(=O)O [BUTYRIC ACID]	Active	0	0.01	0.1	0.01	0	Active	Active	0	0.01	0.1	Active	0.01	0	Active	0	0	Active			
O=C(O)c1ccccc1 [BENZOIC ACID]	Active	0	0.0001	0.0001	0.01	0	Active	Active	0	0.01	0.1	Active	0.01	0	Active	0	0	Active			
CC(=O)O[C@@H]1C[C@@]2(C(C)C)CC[C@@]1(C)O2 (racemic) [2-exo-acetoxy-1,4-cineole]	Active	4.5	0.01	0.01	0.01	0	Active		0	0.01	0.01		0.1	0	Active	2.7	0	Active	3.5	7.5	
CCCC(=O)O[C@@H]1C[C@@]2(C(C)C)CC[C@@]1(C)O2 (racemic) [2-exo-butoxy-1,4-cineole]							Active	Active				Active									
CC1(C)O[C@]2(C)CC[C@@H]1[C@@H](OC(=O)c1ccccc1)C2 (racemic) [3-exo-benzoxy-1,8-cineole]		98	0.01	0.1	0.01	10.9			82.2	0.1	1		0.1	61		42.4	41.6		0.8	0.3	Ratio [1]: 0.4; Ratio [7]: 1.1; Ratio [15]: 0.7; Ratio [18]: 2.1
CCCCCC(=O)O [HEXANOATE]	Active	0	0.0001	0.0001	0.001	0	Active	Active	0	0.1	0.1	Active	0.01	0	Active	0	0	Active			
CC1(C)O[C@]2(C)CC[C@@H]1[C@@H](O)C2 (racemic) [3-exo-hydroxy-1,8-cineole]		2.4	0.1	0.01	0.01	16.6			2.6	0.1	0.1		0.1	46.5		26.8	10.2		1.4	14.2	Ratio [1]: 11.6; Ratio [7]: 1.4; Ratio [15]: 2.8; Ratio [18]: 1.3
CC(=O)O[C@H]1C[C@@]2(C)CC[C@H]1C(C)(C)O2 (racemic) [3-Exo-acetoxy-1,8-cineole]		18.9	0.1	0.1	0.01	7.6			34.1	1	0.01		0.1	64.3		29.2	21.3		1.3	1.8	Ratio [1]: 0.9; Ratio [7]: 1; Ratio [15]: 1.3; Ratio [18]: 2.9
CC(C)[C@]12CC[C@@](C)(O1)[C@H](O)C2 (racemic) [2-Exo-hydroxy-1,4-cineole]		2.6	0.01	0.1	0.1	6.1			21.7	0.1	0.1		0.1	41.7		9.9	23.1		3.7	13.1	Ratio [1]: 1.4; Ratio [7]: 1.6; Ratio [15]: 1.2; Ratio [18]: 3.7
